Columns and labels:
[1] = target: Cytochrome P450 3A4 (Homo sapiens, UniProt P08684); experiment: Inhibition of human hepatocyte microsome CYP3A4 using testosterone as substrate by HPLC/MS/MS method; assay type: ADME
Outline: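 Pooled human hepatocyte microsome preparation with an NADPH-regenerating system. Product analysed by HPLC/MS/MS. IC50 from a 4-parameter logistic fit of the dose-response data.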

[2] = target: T1, Steroid 17-alpha-hydroxylase/17,20 lyase (Homo sapiens, UniProt P05093); experiment: Inhibition of human recombinant CYP17 lyase activity using 17alpha-hydroxypregnenolone as substrate by HPLC/MS/MS method
T1 sequence (P05093 whole entry): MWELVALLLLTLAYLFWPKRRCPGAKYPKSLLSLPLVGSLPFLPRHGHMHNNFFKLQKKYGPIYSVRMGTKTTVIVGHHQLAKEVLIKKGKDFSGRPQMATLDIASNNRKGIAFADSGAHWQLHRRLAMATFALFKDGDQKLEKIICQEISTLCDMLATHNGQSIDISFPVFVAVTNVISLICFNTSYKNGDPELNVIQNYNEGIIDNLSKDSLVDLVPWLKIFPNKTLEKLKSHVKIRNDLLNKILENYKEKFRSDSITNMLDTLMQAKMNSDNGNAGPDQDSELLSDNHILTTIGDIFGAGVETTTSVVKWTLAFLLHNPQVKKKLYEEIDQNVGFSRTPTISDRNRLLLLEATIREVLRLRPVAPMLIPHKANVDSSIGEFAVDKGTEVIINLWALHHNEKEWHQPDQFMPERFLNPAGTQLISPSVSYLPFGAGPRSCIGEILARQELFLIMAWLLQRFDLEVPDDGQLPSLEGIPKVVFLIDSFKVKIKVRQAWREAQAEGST
Outline: (§1)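 Recombinant human CYP17 expressed in a yeast microsome system, run with an NADPH-regenerating system. Hydroxylase and lyase products analysed by HPLC/MS/MS. IC50 from a 4-parameter logistic fit of the dose-response data.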

[3] = target: T1, Steroid 17-alpha-hydroxylase/17,20 lyase; experiment: Inhibition of human recombinant CYP17 hydroxylase activity by HPLC/MS/MS method; outline: as §1
[4] = target: T1, Steroid 17-alpha-hydroxylase/17,20 lyase; experiment: Selectivity ratio of IC50 for human recombinant CYP17 hydroxylase activity to IC50 for human recombinant CYP17 lyase activity
Outline: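 Lyase selectivity expressed as human hydroxylase IC50 divided by human lyase IC50. Both values come from recombinant human CYP17 in a yeast microsome system, with products analysed by HPLC/MS/MS and 4-parameter logistic fitting.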

[5] = tested on: CYP3A4 versus CYP17 lyase; experiment: Selectivity ratio of IC50 for human hepatocyte microsome CYP3A4 to IC50 for human recombinant CYP17 lyase activity; assay type: ADME, cell-based; conditions: read-out: Ratio IC50
Outline: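 Ratio of human CYP3A4 IC50 (pooled human hepatocyte microsomes) to human CYP17 lyase IC50 (recombinant enzyme, yeast microsomes). Both IC50 values from HPLC/MS/MS product analysis with a 4-parameter logistic fit.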

[6] = target: T2, Steroid 17-alpha-hydroxylase/17,20 lyase (Rattus norvegicus, UniProt P11715); experiment: Inhibition of rat testicular microsome CYP17 lyase activity using 17alpha-hydroxypregnenolone as substrate by HPLC/MS/MS method
T2 sequence (P11715 whole entry): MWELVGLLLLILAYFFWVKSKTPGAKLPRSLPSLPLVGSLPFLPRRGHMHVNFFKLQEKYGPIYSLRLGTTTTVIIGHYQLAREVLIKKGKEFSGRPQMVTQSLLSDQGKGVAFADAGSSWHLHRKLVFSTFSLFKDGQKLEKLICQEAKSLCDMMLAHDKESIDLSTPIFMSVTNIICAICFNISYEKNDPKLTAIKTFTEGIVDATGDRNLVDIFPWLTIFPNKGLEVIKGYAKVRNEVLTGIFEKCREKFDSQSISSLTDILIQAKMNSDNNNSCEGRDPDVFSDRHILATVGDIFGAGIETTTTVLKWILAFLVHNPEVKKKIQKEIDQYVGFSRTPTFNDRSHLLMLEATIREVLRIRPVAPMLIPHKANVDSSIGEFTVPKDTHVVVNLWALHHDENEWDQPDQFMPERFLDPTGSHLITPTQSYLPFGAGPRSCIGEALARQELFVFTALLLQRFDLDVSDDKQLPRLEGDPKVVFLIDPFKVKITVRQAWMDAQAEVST
Outline: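 Rat testicular microsome preparation with an NADPH-regenerating system. Product analysed by HPLC/MS/MS. IC50 taken from a 4-parameter logistic fit of the dose-response data.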

[7] = tested on: CYP3A4 versus CYP17 lyase; experiment: Selectivity ratio of IC50 for human hepatocyte microsome CYP3A4 to IC50 for rat testicular microsome CYP17 lyase activity
[8] = Metabolic stability in human liver microsomes assessed as compound remaining after 60 mins; assay type: ADME; conditions: read-out: Stability
Outline: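 Incubation in human liver microsomes for 60 min. Read-out is the percentage of parent compound remaining.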

[9] = target: T2, Steroid 17-alpha-hydroxylase/17,20 lyase; experiment: Inhibition of rat testicular microsome CYP17 hydroxylase activity by HPLC/MS/MS method
Outline: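 Rat testicular microsomal preparation as the enzyme source, with an NADPH-regenerating system. Reaction product was analysed by HPLC/MS/MS. IC50 was derived from a 4-parameter logistic fit of the dose-response data.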

[10] = tested on: Hamster; experiment: Inhibition of CYP17 in gonadally-intact hamster assessed as testosterone level in serum at 50 mg/kg, po after 2 hrs by LC/MS/MS analysis (reference value: 1.98 +/- 0.057 ng/mL); assay type: functional, Cricetinae
[11] = tested on: Hamster; experiment: Inhibition of CYP17 in gonadally-intact hamster assessed as progesterone level in serum at 50 mg/kg, po after 2 hrs by LC/MS/MS analysis (reference value: 1.02 +/- 0.05 ng/mL); assay type: functional, Cricetinae

Sequence of Cytochrome P450 3A4 (P08684 whole entry): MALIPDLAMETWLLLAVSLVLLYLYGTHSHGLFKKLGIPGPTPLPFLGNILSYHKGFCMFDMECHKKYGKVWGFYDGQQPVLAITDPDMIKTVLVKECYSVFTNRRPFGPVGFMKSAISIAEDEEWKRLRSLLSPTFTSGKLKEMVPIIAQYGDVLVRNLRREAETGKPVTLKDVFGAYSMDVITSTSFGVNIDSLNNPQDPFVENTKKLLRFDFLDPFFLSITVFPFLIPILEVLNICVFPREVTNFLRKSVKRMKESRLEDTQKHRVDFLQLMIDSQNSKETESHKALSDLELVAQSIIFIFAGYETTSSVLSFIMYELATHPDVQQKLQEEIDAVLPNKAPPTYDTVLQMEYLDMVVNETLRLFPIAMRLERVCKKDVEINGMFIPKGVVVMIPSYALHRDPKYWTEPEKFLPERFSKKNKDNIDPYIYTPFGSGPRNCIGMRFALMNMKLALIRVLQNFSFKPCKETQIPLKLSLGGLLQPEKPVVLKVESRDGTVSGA

Row | Compound | IC50 [1] | IC50 [2] | IC50 [3] | IC50 [6] | Ratio IC50 [4] | selectivity ratio [5] | also measured
1 | CC(C)C(O)(c1ccc2cc(-c3cccs3)ccc2c1)c1c[nH]nn1 (racemic) | 81000 nM | > 4000 nM | 13000 nM | – | < 3 | < 20 | –
2 | COc1cc2ccc(C(O)(c3cn[nH]c3)C(C)C)cc2cc1OC (racemic) | 27000 nM | – | – | 430 nM | – | – | –
3 | COc1cc2ccc(C(O)(c3c[nH]nn3)C(C)C)cc2cc1OC (racemic) | 57000 nM | 180 nM | 2300 nM | – | 13 | 320 | selectivity ratio [7]: 317; remaining at 1 h [8]: 29%
4 | COc1cc2ccc(C(O)(c3nc[nH]n3)C(C)C)cc2cc1OC (racemic) | 100000 nM | – | – | 7100 nM | – | – | –
5 | COc1cc2ccc(C(O)(c3cncs3)C(C)C)cc2cc1OC (racemic) | 770 nM | – | – | – | – | – | –
6 | CC(C)C(O)(c1ccc2cc(OC(F)F)c(OC(F)F)cc2c1)c1c[nH]nn1 (racemic) | – | 170 nM | 690 nM | – | – | – | remaining at 1 h [8]: 54%
7 | CC(C)C(O)(c1ccc2cc(OCC(F)(F)F)c(OCC(F)(F)F)cc2c1)c1c[nH]nn1 (racemic) | 25000 nM | 310 nM | 3700 nM | – | 12 | 80 | –
8 | CC(C)C(O)(c1ccc2cc(-c3cnco3)ccc2c1)c1c[nH]nn1 (racemic) | 102000 nM | 940 nM | 13000 nM | – | 14 | 110 | –
9 | CC(C)C(O)(c1ccc2cc(OC(F)F)ccc2c1)c1c[nH]nn1 (racemic) | 14000 nM | 330 nM | 74 nM | – | 0.22 | 42 | –
10 | CC(C)C(O)(c1ccc2cc(OCC(F)(F)F)ccc2c1)c1c[nH]nn1 (racemic) | ≥ 195000 nM | 570 nM | 1000 nM | – | 1.8 | ≥ 340 | –
11 | CC(=O)O[C@H]1CC[C@@]2(C)C(=CC[C@@H]3[C@@H]2CC[C@]2(C)C(c4cccnc4)=CC[C@@H]32)C1 [ABIRATERONE ACETATE] | – | – | – | – | – | – | Activity [10]: 0.3 ng/mL; Activity [11]: 2.1 ng/mL
12 | CC(C)[C@](O)(c1ccc2cc(OC(F)F)c(OC(F)F)cc2c1)c1c[nH]nn1 [SEVITERONEL] | – | – | – | – | – | – | Activity [10]: 0.37 ng/mL; Activity [11]: 1.2 ng/mL

More lines, main results first:

Row | IC50 [1] | IC50 [2] | IC50 [3] | IC50 [6] | Compound | Ratio IC50 [4] | selectivity ratio [5] | also measured
13 | 1800 nM | – | – | 1600 nM | COc1cc2ccc(C(O)(c3cc[nH]n3)C(C)C)cc2cc1OC (racemic) | – | – | –
14 | 6500 nM | – | – | 86 nM | COc1cc2ccc(C(O)(c3cnco3)C(C)C)cc2cc1OC (racemic) | – | – | –
15 | 9400 nM | – | – | 4200 nM | COc1cc2ccc(C(O)(c3cccnc3)C(C)C)cc2cc1OC (racemic) | – | – | –
16 | 4500 nM | – | – | 60 nM | COc1cc2ccc(C(O)(c3ccncc3)C(C)C)cc2cc1OC (racemic) | – | – | –
17 | 18000 nM | – | – | – | COc1cc2ccc(C(O)(c3ccncn3)C(C)C)cc2cc1OC (racemic) | – | – | –
18 | 1600 nM | 50 nM | 220 nM | 29 nM | COc1cc2ccc(C(O)(c3c[nH]cn3)C(C)C)cc2cc1OC (racemic) | 4.4 | 32 | IC50 [9]: 140 nM; Activity [10]: 0.3 ng/mL; Activity [11]: 3.9 ng/mL
